One series is filed under the species Homo sapiens. The experiment in a line: Stability in human plasma at 10 uM after 2 hrs.
Series [1] in a line: Stability in rat plasma at 10 uM after 2 hrs. In kind it is ADME, cell-free. The settings on record: read-out: Stability. The method in brief: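 Frozen pooled human or rat plasma (sodium heparin) was incubated with compound at 37 °C for 2 h. Prodrug disappearance was followed by LC/MS/MS. Percent remaining is the prodrug peak area at 2 h divided by the area at time 0.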
The nature of series [2]: Solubility in phosphate buffer at pH 7.4. Type of series: physicochemical. In outline: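 Kinetic solubility was measured in phosphate buffer pH 7.4 with 5% DMSO, prepared from a 10 mM DMSO stock. Samples were vortexed, then centrifuged at 4300 RPM for 10 min to remove insoluble material. The supernatant was quantified by HPLC/UV against a calibration standard.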
A short description of series [3]: Stability in human liver microsome at 2 uM after 1 hr. As to conditions: liver microsomes, read-out: Stability. Type of series: ADME. In outline:
(§1)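 Compound was incubated at 37 °C for 1 h with cryopreserved pooled male human or rat liver microsomes. Loss of prodrug was tracked by LC/MS/MS. Percent remaining at 1 h was taken as the end-point peak area over the time-0 peak area.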

A short description of series [4]: Stability in rat liver microsome at 2 uM after 1 hr. In kind it is ADME. As to conditions: liver microsomes, read-out: Stability. The method in brief: as §1
For orientation: Microsomes from liver hold many membrane-bound enzymes, among them those of drug oxidation.

Series [5] is described as follows: Oral absorption in Sprague-Dawley rats. Type of series: ADME, organism-based. The settings on record: rat, in vivo. The method in brief: (§2)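 Plasma was acetonitrile-precipitated and analysed by LC/MS/MS for prodrug and parent, then AUC was computed. From dose-normalized AUCs, Abs = AUC_PO,PV/AUC_IV,JV and F = AUC_PO,JV/AUC_IV,JV.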
A short description of series [6]: Oral bioavailability in Sprague-Dawley rats. Type of series: ADME, organism-based. The settings on record: rat, in vivo. In outline:
as §2

Molecules are shown by their SMILES. Values after ≈ are worked out from the molar mass of the structure shown.

For `CC(=O)OC(C)OC(=O)NC(=N)c1ccc2[nH]c(-c3cccc(-c4ccccc4O)c3O)cc2c1` (stereo not drawn), the remaining at 2 h, 10 µM was 96% in the series listed under Homo sapiens and 37% in series [1]. Moreover, in series [2], the solubility (usually the concentration that dissolves in the medium under given conditions) was under 10 µM. Besides, the results for the remaining at 1 h, 2 µM in series [3] and in series [4] were 9% and 12%, respectively.
`N/C(=N/O)c1ccc2[nH]c(-c3cccc(-c4ccccc4O)c3O)cc2c1` showed a Fa in series [5] of 39%. Also, the values for the remaining at 2 h, 10 µM (in the series listed under Homo sapiens; in series [1]) were 97% and 94%, respectively. Besides, the concentration in solution in series [2] (solubility) came to 380 µM (≈ 137 µg/mL). Also, the values for the remaining at 1 h, 2 µM in series [3] and in series [4] were 41% and 9%, respectively. Moreover, the bioavailability (commonly dose-corrected exposure relative to a reference, in per cent) in series [6] was determined as 15%.
`N/C(=N/C(=O)OCC(Cl)(Cl)Cl)c1ccc2[nH]c(-c3cccc(-c4ccccc4O)c3O)cc2c1` returned a Fa in series [5] of 21%. Besides, the remaining at 2 h, 10 µM in the series listed under Homo sapiens is 100%; in series [1], 89%. For the same compound, the solubility in series [2] is under 10 µM. The figures for the remaining at 1 h, 2 µM in series [3] and in series [4] were 87% and 9%, respectively. Besides, in series [6], the bioavailability worked out at 14%.
Take `CCONC(=N)c1ccc2[nH]c(-c3cccc(-c4ccccc4O)c3O)cc2c1`: the Fa in series [5] was 53%. Further, the remaining at 2 h, 10 µM (in the series filed under Homo sapiens; in series [1]) was 100% each time. The solubility in series [2] was 43 µM (≈ 16.7 µg/mL). In addition, the values for the remaining at 1 h, 2 µM in series [3] and in series [4] were 50% and 70%, respectively. For the same compound, in series [6], the bioavailability worked out at 67%.
Consider `C=CCO/N=C(/N)c1ccc2[nH]c(-c3cccc(-c4ccccc4O)c3O)cc2c1`, for which the Fa in series [5] amounted to 100%. In addition, the remaining at 2 h, 10 µM in the series filed under Homo sapiens amounted to 100%; in series [1], 94%. For the same compound, the concentration in solution in series [2] (solubility) was 24 µM (≈ 9.59 µg/mL). Further, the remaining at 1 h, 2 µM is 55% in series [3] and 42% in series [4]. The same compound came in with a bioavailability in series [6] of 100%.
`N=C(N)c1ccc2nc(-c3cccc(-c4cc(F)ccc4O)c3O)[nH]c2c1` displayed a Fa in series [5] of under 1%. In addition, the bioavailability in series [6] was under 1%.
In the case of `CC(C)ONC(=N)c1ccc2[nH]c(-c3cccc(-c4ccccc4O)c3O)cc2c1`, the Fa in series [5] was found to be 54%. For the same compound, the remaining at 2 h, 10 µM (in the series filed under Homo sapiens; in series [1]) was 100% in each case. Moreover, the concentration in solution in series [2] (solubility) was 25 µM (≈ 10 µg/mL). Moreover, the remaining at 1 h, 2 µM worked out at 63% in series [3] and 69% in series [4]. Moreover, the bioavailability in series [6] was determined as 10%.
The compound `Oc1ccccc1-c1cccc(-c2nc3ccccc3[nH]2)c1O` displayed a Fa in series [5] of 100%. The bioavailability in series [6] was determined as 16%.
In series [5], `CC(C)OC(=O)NC(=N)c1ccc2[nH]c(-c3cccc(-c4ccccc4O)c3O)cc2c1` returned a Fa of 53%. The remaining at 2 h, 10 µM (in the series listed under Homo sapiens; in series [1]) was 100% throughout. The compound further showed a solubility in series [2] of under 10 µM. For the same compound, the remaining at 1 h, 2 µM in series [4] was found to be 49%. The bioavailability in series [6] turned out to be 23%.
In series [5], `CC(C)(C)ONC(=N)c1ccc2[nH]c(-c3cccc(-c4ccccc4O)c3O)cc2c1` registered a Fa of 60%. Moreover, the remaining at 2 h, 10 µM in the series listed under Homo sapiens was found to be 100%; in series [1], 99%. Moreover, in series [2], the solubility was under 10 µM. The remaining at 1 h, 2 µM came out at 100% in series [3] and 78% in series [4]. The compound further showed a bioavailability in series [6] of 38%.
As for `CCOC(=O)NC(=N)c1ccc2[nH]c(-c3cccc(-c4ccccc4O)c3O)cc2c1`, the figures for the remaining at 2 h, 10 µM (in the series listed under Homo sapiens; in series [1]) were 100% and 95%, respectively. In addition, in series [2], the solubility is under 10 µM. Moreover, the remaining at 1 h, 2 µM in series [3] worked out at 37%; in series [4], 53%.
In the case of `N=C(N)c1ccc2[nH]c(-c3cccc(-c4cc(F)ccc4O)c3O)cc2c1`, the remaining at 2 h, 10 µM (in the series filed under Homo sapiens; in series [1]) was 100% in each case. In series [2], this compound had a solubility of 83 µM (≈ 30 µg/mL). Besides, the results for the remaining at 1 h, 2 µM in series [3] and in series [4] were 61% and 100%, respectively. The same compound returned a bioavailability in series [6] of under 1%.

These data come from ChEMBL document CHEMBL1146956, “Factor VIIa inhibitors: a prodrug strategy to improve oral bioavailability” (Bioorg Med Chem Lett, 2006).
